In ChEMBL document CHEMBL1158986, “New antimicrobial filicinic acid derivatives from Hypericum drummondii” (1991):
Values after ≈ are worked out from the molar mass of the structure shown.

Assays:
Format in all cases: functional
Bacillus subtilis = test: Antimicrobial activity against Bacillus subtilis after 24 hrs by twofold serial broth dilution technique
In short: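 B. subtilis (ATCC 6633) cultured in eugon broth. MIC by twofold serial broth dilution, compounds tested over 0.20–100 μg/ml. Tubes incubated at 30°, read after 24 h. MIC taken as the lowest concentration inhibiting growth. Streptomycin sulfate as standard control.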

[1] = tested on: Mycolicibacterium smegmatis; test: Antimicrobial activity against Mycobacterium smegmatis after 48 hrs by twofold serial broth dilution technique
In short: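 Mycobacterium smegmatis (ATCC 607) grown in eugon broth. Twofold serial broth dilution from 0.20 to 100 μg/ml, tubes kept at 37°, MIC read after 48 h as the lowest concentration preventing growth. Streptomycin sulfate included as standard control.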

Staphylococcus aureus = test: Antimicrobial activity against Staphylococcus aureus after 24 hrs by twofold serial broth dilution technique
In short: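 S. aureus (ATCC 6538) cultured in eugon broth. Twofold serial broth dilution covering 0.20–100 μg/ml. Incubation at 37° for 24 h. MIC is the lowest concentration with no growth. Streptomycin sulfate served as standard control.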

CC(=O)C1=C(O)C(C)(CC=C(C)C)C(O)=C(Cc2c(O)c(C(C)=O)c(O)c3c2OC(C)(C)C=C3)C1=O (stereo not given) [ISODRUMMONDIN D]
MIC (Bacillus subtilis): 0.2 µg/mL (≈ 0.403 µM) | MIC [1]: 1.56 µg/mL (≈ 3.14 µM) | MIC (Staphylococcus aureus): 0.78 µg/mL (≈ 1.57 µM)

CC(=O)C1=C(O)C(C)(CC=C(C)C)C(O)=C(Cc2c(O)c(CC=C(C)C)c(O)c(C(C)=O)c2O)C1=O (stereo not given) [DRUMMONDIN F]
MIC (Bacillus subtilis): 0.78 µg/mL (≈ 1.56 µM) | MIC [1]: 1.56 µg/mL (≈ 3.13 µM) | MIC (Staphylococcus aureus): 0.78 µg/mL (≈ 1.56 µM)

CN[C@@H]1[C@H](O[C@H]2[C@H](O[C@H]3[C@H](O)[C@@H](O)[C@H](N=C(N)N)[C@@H](O)[C@@H]3N=C(N)N)O[C@@H](C)[C@]2(O)C=O)O[C@@H](CO)[C@H](O)[C@H]1O [STREPTOMYCIN]
MIC (Bacillus subtilis): 0.78 µg/mL (≈ 1.34 µM) | MIC [1]: 1.56 µg/mL (≈ 2.68 µM) | MIC (Staphylococcus aureus): 12.5 µg/mL (≈ 21.5 µM)

CC(=O)C1=C(O)C(C)(CC=C(C)C)C(O)=C(Cc2c(O)c3c(c(C(C)=O)c2O)OC(C)(C)C=C3)C1=O (stereo not given) [DRUMMONDIN D]
MIC (Bacillus subtilis): 0.39 µg/mL (≈ 0.785 µM) | MIC [1]: 1.56 µg/mL (≈ 3.14 µM) | MIC (Staphylococcus aureus): 0.78 µg/mL (≈ 1.57 µM)

CC(=O)C1=C(O)C(C)(CC=C(C)C)C(O)=C(Cc2c(OCC=C(C)C)cc(O)c(C(C)=O)c2O)C1=O (stereo not given) [DRUMMONDIN E]
MIC (Bacillus subtilis): 0.2 µg/mL (≈ 0.401 µM) | MIC [1]: 3.12 µg/mL (≈ 6.26 µM) | MIC (Staphylococcus aureus): 0.39 µg/mL (≈ 0.782 µM)
